Screening results: PubChem, SRMLSC
HUVEC prolif 384: human endothelial cell proliferation inhibition. HUVEC proliferation, CellTiter-Glo luminescence, 72 h; stronger effect = lower value. viability, % at 10 µM (by protocol). 86,000 tested, 1.1% active;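 active = viability at or below 30%; inactive = viability above 30%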
H69AR inhibit: growth inhibitors of human H69AR lung tumor cells; H69AR lung tumor viability, ATP luminescence, 72 h; stronger effect = lower value; viability, % at 10 µM; 85,000 tested, 6% active; AID 598;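 active = viability at or below 40%; inactive = viability above 40%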;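 also: multidrug resistant small cell line overexpressing MRP-1 efflux transporter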
HCT116 PTEN-null: suppresses growth of cells with PTEN deletion. HCT116 PTEN-null viability, CellTiter-Glo, 60 h; stronger effect = lower value. viability, % at 10 µM. 140,000 tested, 1.2% active;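 active = viability at or below a set limit, 4 SD under the median of all tested compounds, cut at about 3.7% in these data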;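 also: PTEN knockout HCT116 line with beta catenin targeted HCT116 as companion control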
Fibroblast inh: blocks proliferation of human lung fibroblasts. viability, % at 10 µM. 85,000 tested, 1.1% active. LL 47 human lung fibroblast viability, ATP luminescence; stronger effect = lower value. AID 719;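 active = viability at or below 50% in the single dose screen; inactive = viability above 50%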;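 also: compound exposure lasted 72 h before the ATP readout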
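Test system: LL 47 human lung fibroblasts / Incubation: 72 h compound exposure at 37 °C after overnight plating / Technique: luminescent ATP detection, CellTiter-Glo / Compound dosing: 0.1% DMSO in all compound wells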
HCT116 bCat-KO: beta-catenin-lacking colon tumor cell growth suppression | viability, % at 10 µM | 140,000 tested, 1.5% active | HCT116 beta-catenin knockout viability, CellTiter-Glo, 60 h; stronger effect = lower value;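 active = viability at or under a set limit, the compound median less 4 SD, cut at about 6% in these data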
Each line names hits and unclear results; the compound was inactive in the other large screens. This is one part of a sample in which hits are shown more often than they occur.

O=C(Nc1ccc(CN2CCOCC2)cc1)c1ccc(-c2cc(Cl)ccc2Cl)o1	H69AR inhibit 21
COc1cc(C(=O)Nc2nc3ccccc3s2)ccc1OCc1c(C)noc1C	H69AR inhibit 19
Cc1cc([N+](=O)[O-])ccc1NC(=S)NC(=O)C(c1ccccc1)c1ccccc1	H69AR inhibit 32
Fc1ccc(Br)cc1C1C=C(c2ccc(Br)cc2)Nc2ncnn21 (centres undefined)	H69AR inhibit 18
Cc1cc(N2CCN(C)CC2)nc2ccc(NC(=O)c3ccc(Br)o3)cc12	HUVEC prolif 384 8.2, H69AR inhibit 4.2, Fibroblast inh 43
Cc1c(CN(C)C)c2c(n1C)C(=O)c1ccc(Br)cc1-2	none
CCOc1ccc(Br)cc1S(=O)(=O)Nc1cccc(S(=O)(=O)N(C)C)c1	none (no result: HUVEC prolif 384, H69AR inhibit, Fibroblast inh)
CCc1cccc(NC(=O)CSCc2cc(=O)[nH][nH]2)c1	none
CC1CCN(c2c(NCc3ccc(C(=O)N4CCN(C5CCCCC5)CC4)cc3)c(=O)c2=O)CC1	none (no result: HUVEC prolif 384, H69AR inhibit, Fibroblast inh)
COc1ccc(OC)c(Nc2nc(-c3sc(NC(=O)C(C)(C)C)nc3C)cs2)c1	none (no result: HUVEC prolif 384, H69AR inhibit, Fibroblast inh)
O=C(c1ccc(Cl)cc1)c1c[nH]c(C(=O)C(Cl)(Cl)Cl)c1	H69AR inhibit 2.4, HCT116 PTEN-null 2.5, Fibroblast inh 44, HCT116 bCat-KO 1.8
COc1ccc(Cl)c(N2CCN(CCCNC(=O)Nc3ccc(C)cc3)CC2)c1	HUVEC prolif 384 10.3
Cc1onc(-c2ccccc2)c1C(=O)Nc1sc2c(c1C#N)CCC2	H69AR inhibit 16
Cc1cc(C)nc(-n2nc(C)cc2Nc2ccccc2)n1	H69AR inhibit 10
CCN(CC)S(=O)(=O)c1ccc(NC(=O)c2cccc3c2C(=O)N(CCOC)C3)cc1	none (no result: HUVEC prolif 384, H69AR inhibit, Fibroblast inh)
COc1cccc(NC(=O)c2cc(CN3C(=O)c4ccccc4C3=O)ccc2OC)c1	none (no result: HUVEC prolif 384, H69AR inhibit, Fibroblast inh)
O=C(O)C(=O)/C(=C\c1cccc2ccccc12)c1ccc2ccccc2n1	H69AR inhibit 18.1
Cc1cccc(N2CCN(S(=O)(=O)c3cccc4nonc34)CC2)c1C	none (no result: HUVEC prolif 384, H69AR inhibit, Fibroblast inh)
Cc1ccc(-c2c(=O)n(OCc3ccccn3)c3ccccc3[n+]2[O-])cc1	none (no result: HUVEC prolif 384, H69AR inhibit, Fibroblast inh)
CCc1cccc(NC(=O)CSC2=NS(=O)(=O)c3ccccc32)c1	H69AR inhibit 3.5, Fibroblast inh 50
CCOC(=O)C(C(=O)Nc1ccc(C)cc1)C1CCCCC1 (centres undefined)	H69AR inhibit 23
COc1ccccc1Nc1nnc(SCC(=O)NC(=O)Nc2ccc3c(c2)OCCO3)s1	none (no result: HUVEC prolif 384, H69AR inhibit, Fibroblast inh)
O=C(OCC(=O)N1CCN(C(=O)c2ccco2)CC1)C1=COCCO1	none
O=C(Nc1ccc(S(=O)(=O)N2CCCCC2)cc1)c1ccccc1Cl	none
CCOCCCNC(=O)c1cc(C)nn1-c1ccccc1	none
C/C(=N\N=c1/scc(C)n1Cc1ccco1)c1cccc([N+](=O)[O-])c1	none (no result: HUVEC prolif 384, H69AR inhibit, Fibroblast inh)
COc1cc(-c2nc(-c3ccc(NC(=O)c4ccc5c(c4)OCO5)cc3)no2)cc(OC)c1OC	HUVEC prolif 384 28, H69AR inhibit 13
CCCN1C[C@H](CSC)C[C@@H]2c3cccc4[nH]cc(c34)C[C@H]21	none (no result: HUVEC prolif 384, H69AR inhibit, Fibroblast inh)
COc1ccc2nc(NC(=O)CSC3=NCCS3)sc2c1	HUVEC prolif 384 30
COc1ccccc1C(=O)N/N=C(\C)c1ccc(NC(=O)C2CC2)cc1	none (no result: HUVEC prolif 384, H69AR inhibit, Fibroblast inh)
CCOC(=O)C1=C(Cn2cnc3ccccc32)NC(=O)NC1c1cc(C)ccc1C (centres undefined)	H69AR inhibit 16
CCOC(=O)C1CCN(CC(=O)Nc2c(C(=O)OC)[nH]c3ccccc23)CC1	H69AR inhibit 1.9
[O-][n+]1onc2c3cc(-c4ccccc4)nnc3ccc21	H69AR inhibit 17
Cc1onc(-c2c(F)cccc2Cl)c1C(=O)Nc1sc2c(c1C#N)CCC(C(C)(C)C)C2 (centres undefined)	none
Cc1cc(C)cc(OCc2nc3ncc(Br)cc3[nH]2)c1	H69AR inhibit 11, Fibroblast inh 14 (no result: HCT116 PTEN-null, HCT116 bCat-KO)
Cn1c(-c2c(N)n(CCc3ccccc3)c3nc4ccccc4nc23)nc2ccccc21	H69AR inhibit 36
Cc1sc2ncnc(Nc3ccccc3)c2c1C	none
COc1ccc(C(=O)NNC(=O)CSc2nnc(COc3ccccc3OC)n2C)cc1	none (no result: HUVEC prolif 384, H69AR inhibit, Fibroblast inh)
CCCCC(=O)Nc1ccc(C(=O)Nc2ccc(S(=O)(=O)Nc3ccc(C)cc3)cc2)cc1	none (no result: HUVEC prolif 384, H69AR inhibit, Fibroblast inh)
